# Experiments:
# [1] = molecular target: T1, Amine oxidase [flavin-containing] A (Homo sapiens, UniProt P21397); assay: Inhibition of human recombinant MAO-A expressed in baculovirus infected BTI cells using p-tyramine as substrate at 100000 nM after 15 mins by Amplex Red-based fluorescence assay; conditions: 0.25 h, 100 µM
# T1 sequence (P21397 whole entry): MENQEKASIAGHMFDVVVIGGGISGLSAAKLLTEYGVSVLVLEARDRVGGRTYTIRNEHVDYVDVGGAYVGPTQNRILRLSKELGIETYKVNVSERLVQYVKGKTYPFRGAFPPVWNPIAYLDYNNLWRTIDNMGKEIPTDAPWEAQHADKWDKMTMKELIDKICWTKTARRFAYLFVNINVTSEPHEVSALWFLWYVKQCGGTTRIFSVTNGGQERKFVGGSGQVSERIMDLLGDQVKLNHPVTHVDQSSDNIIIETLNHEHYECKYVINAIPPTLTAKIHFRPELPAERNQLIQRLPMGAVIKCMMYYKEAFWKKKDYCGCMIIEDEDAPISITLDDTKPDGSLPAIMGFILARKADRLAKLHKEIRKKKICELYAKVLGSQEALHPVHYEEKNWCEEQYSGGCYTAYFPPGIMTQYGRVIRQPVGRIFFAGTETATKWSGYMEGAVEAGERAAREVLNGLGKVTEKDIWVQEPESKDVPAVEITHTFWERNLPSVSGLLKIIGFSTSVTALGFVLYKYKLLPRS
# Procedure, shortened: (§1)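 Recombinant hMAO-A or hMAO-B, set to oxidize 165 pmol p-tyramine/min in controls, preincubated with compound for 15 min at 37 °C in the dark. Reaction started with Amplex Red, horseradish peroxidase (1 U/mL) and p-tyramine. Resorufin fluorescence read at 37 °C (ex 545, em 590 nm), with an enzyme-free buffer blank subtracted. Single highest concentration tested: 100000 nM, or 1×10⁶ nM.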
# [2] = molecular target: T2, Amine oxidase [flavin-containing] B (Homo sapiens, UniProt P27338); assay: Inhibition of human recombinant MAO-B expressed in baculovirus infected BTI cells using p-tyramine as substrate after 15 mins by Amplex Red-based fluorescence assay; format: cell-based
# T2 sequence (P27338 whole entry): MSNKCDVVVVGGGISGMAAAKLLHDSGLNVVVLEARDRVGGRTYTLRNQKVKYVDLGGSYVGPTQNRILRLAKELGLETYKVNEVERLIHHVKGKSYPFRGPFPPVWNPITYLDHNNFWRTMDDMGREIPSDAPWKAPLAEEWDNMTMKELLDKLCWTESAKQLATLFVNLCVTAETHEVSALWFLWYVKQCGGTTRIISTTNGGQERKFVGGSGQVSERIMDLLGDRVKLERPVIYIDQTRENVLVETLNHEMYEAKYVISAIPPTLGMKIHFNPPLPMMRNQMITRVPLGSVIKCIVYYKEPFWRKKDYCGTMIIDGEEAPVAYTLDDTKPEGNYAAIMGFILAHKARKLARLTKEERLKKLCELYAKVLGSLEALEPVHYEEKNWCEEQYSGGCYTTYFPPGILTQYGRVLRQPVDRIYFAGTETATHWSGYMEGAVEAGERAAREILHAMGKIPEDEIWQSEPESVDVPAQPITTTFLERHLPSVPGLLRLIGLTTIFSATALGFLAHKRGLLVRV
# [3] = molecular target: T2, Amine oxidase [flavin-containing] B; assay: Inhibition of human recombinant MAO-B expressed in baculovirus infected BTI cells using p-tyramine as substrate at 100000 nM after 15 mins by Amplex Red-based fluorescence assay; conditions: 0.25 h; for inhibition (INH): bti, 100 µM; procedure, shortened: as §1
# [4] = molecular target: T2, Amine oxidase [flavin-containing] B; assay: Inhibition of human recombinant MAO-B expressed in baculovirus infected BTI cells using p-tyramine as substrate at 1x10'6 nM after 15 mins by Amplex Red-based fluorescence assay; conditions: 0.25 h; procedure, shortened: as §1
inhibition (INH) [1],IC50 [2] [µM],SMILES,other results
Not Active,2.46,CC(=O)N1N=C(c2ccccc2C)OC1c1ccc(Cl)c(Cl)c1 (stereo not given),–
Not Active,0.218,COc1ccc(C2=NN(C(C)=O)C(c3ccc(Cl)c(Cl)c3)O2)cc1 (stereo not given),–
Not Active,0.00946,CC(=O)N1N=C(c2ccc([N+](=O)[O-])cc2)OC1c1ccc(Cl)c(Cl)c1 (racemic),–
Not Active,69.4,CC(=O)N1N=C(c2ccncc2)OC1c1ccc(Cl)c(Cl)c1 (stereo not given),–
Not Active,–,CC(=O)N1N=C(c2ccc(N(C)C)cc2)OC1c1ccc(Cl)c(Cl)c1 (stereo not given),inhibition (INH) [3]: Not Active
Not Active,0.0193,CC(=O)N1N=C(c2ccc(C)cc2)OC1c1ccc(Cl)c(Cl)c1 (stereo not given),–
Not Active,0.0677,CC(=O)N1N=C(c2ccc(Br)cc2)OC1c1ccc(Cl)c(Cl)c1 (stereo not given),–
–,–,O=C(NCCN1CCOCC1)c1ccc(Cl)cc1 [MOCLOBEMIDE],inhibition (INH) [4]: Not Active
Not Active,0.627,CC(=O)N1N=C(c2ccc(Cl)cc2)OC1c1ccc(Cl)c(Cl)c1 (racemic),–
–,–,CC(=O)N1N=C(c2ccc(Cl)cc2)O[C@H]1c1ccc(Cl)c(Cl)c1,inhibition (INH) [3]: Not Active
–,0.00761,CC(=O)N1N=C(c2ccc([N+](=O)[O-])cc2)O[C@@H]1c1ccc(Cl)c(Cl)c1,–
–,0.523,CC(=O)N1N=C(c2ccc([N+](=O)[O-])cc2)O[C@H]1c1ccc(Cl)c(Cl)c1,–
Not Active,–,CC(=O)N1N=C(c2ccc(C#N)cc2)OC1c1ccc(Cl)c(Cl)c1 (stereo not given),inhibition (INH) [3]: Not Active
Not Active,–,CC(=O)N1N=C(c2ccccc2)OC1c1ccc(Cl)c(Cl)c1 (stereo not given),inhibition at 100 µM ([3]; BTI): 40%
–,0.204,CC(=O)N1N=C(c2ccc(Cl)cc2)O[C@@H]1c1ccc(Cl)c(Cl)c1,–

# From ChEMBL document CHEMBL3769340, “Drug design, synthesis, in vitro and in silico evaluation of selective monoaminoxidase B inhibitors based on 3-acetyl-2-dichlorophenyl-5-aryl-2,3-dihydro-1,3,4-oxadiazole chemical scaffold” (Eur J Med Chem, 2016)
